The target of test [1] is T1, Glutamate NMDA receptor; Grin1/Grin2b (Rattus norvegicus) (UniProt P35439+Q00960). Put plainly: Positive allosteric modulation of recombinant rat GluN1alpha/GluN2B receptor expressed in HEK293 cells assessed as potentiation of glutamate-induced current response at 30 uM at holding potential -60mV cotreated with 1 mM glutamate by whole cell voltage clamp method relative to control. Format: cell-based. Summed up: (§1)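 HEK293 cells expressing GluN1-1a/GluN2B, whole-cell voltage clamp at -60 mV, 21–25 °C. Compound at 30 µM was given in one of three ways: co-applied with 1 µM glutamate, co-applied with 1 mM glutamate, or pre-applied before 1 mM glutamate. Delivery by fast perfusion, DMSO 1% throughout. Potentiation relative to the control glutamate response.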

For test [2], the target named is T1, Glutamate NMDA receptor; Grin1/Grin2b (Rattus norvegicus). Briefly: Positive allosteric modulation of recombinant rat GluN1alpha/GluN2B receptor expressed in HEK293 cells assessed as potentiation of glutamate-induced current response at 30 uM at holding potential -60mV cotreated with 1 uM glutamate by whole cell voltage clamp method relative to control. Format: cell-based. Summed up:
as §1

For test [3] the target is unchanged. Briefly: Positive allosteric modulation of recombinant rat GluN1alpha/GluN2B receptor expressed in HEK293 cells assessed as potentiation of glutamate-induced current response at 30 uM at holding potential -60mV pretreated with cells followed by 1 mM glutamate addition by whole cell voltage clamp method relative to control. Format: cell-based. An outline of the steps: as §1

Test [4] has the same target. Put plainly: Positive allosteric modulation of recombinant rat GluN1alpha/GluN2B receptor expressed in HEK293 cells assessed as potentiation of glutamate-induced current response at 1 to 100 uM at holding potential -60mV by whole cell voltage clamp method relative to control. Format: cell-based. Summed up:
(§2)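 HEK293 cells transfected with GluN1-1a, the GluN2 subunit and GFP. Whole-cell voltage clamp at -60 mV, series resistance <10 MΩ, 80-90% compensation, room temperature (21–25 °C). Compound is co-applied with 1 µM glutamate by multibarrel fast perfusion (exchange ~10 ms). DMSO is held at 1% in all test and control solutions. Readout is % potentiation of the glutamate-evoked current.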

Test [5] addresses Glutamate NMDA receptor; Grin1/Grin2b (Rattus norvegicus, UniProt P35439+Q00960). Put plainly: Positive allosteric modulation of recombinant rat GluN1alpha/GluN2B receptor expressed in HEK293 cells assessed as potentiation of glutamate-induced current response at holding potential -60mV by whole cell voltage clamp method. Format: cell-based. An outline of the steps:
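HEK293 cells transfected with GluN1-1a, GluN2A, 2B, 2C or 2D and GFP cDNA. Whole-cell voltage clamp at -60 mV, 21–25 °C, series resistance <10 MΩ compensated 80–90%. Compound co-applied with 1 µM glutamate by fast multibarrel perfusion. DMSO 1% in all solutions. At least four cells per point.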

For test [6], the target named is T1, Glutamate NMDA receptor; Grin1/Grin2b (Rattus norvegicus). Put plainly: Positive allosteric modulation of recombinant rat GluN1alpha/GluN2B receptor expressed in HEK293 cells assessed as potentiation of glutamate-induced current response at 100 uM at holding potential -60mV by whole cell voltage clamp method relative to control. Format: cell-based. An outline of the steps:
as §2

The target of test [7] is T2, Glutamate NMDA receptor; Grin1/Grin2a (Rattus norvegicus) (UniProt P35439+Q00959). Briefly: Positive allosteric modulation of recombinant rat GluN1alpha/GluN2A receptor expressed in HEK293 cells assessed as potentiation of glutamate-induced current response at 1 to 30 uM at holding potential -60mV by whole cell voltage clamp method relative to control. Format: cell-based. An outline of the steps:
(§3)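 HEK293 cells transfected with GluN1-1a, GluN2A, 2B, 2C or 2D and GFP cDNA. Whole-cell voltage clamp at -60 mV, 21–25 °C, series resistance <10 MΩ compensated 80–90%. Compound co-applied with 1 µM glutamate by fast multibarrel perfusion. DMSO 1% in all solutions. […] At least four cells per point.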

The target in test [8] is T1, Glutamate NMDA receptor; Grin1/Grin2b (Rattus norvegicus). Put plainly: Positive allosteric modulation of recombinant rat GluN1alpha/GluN2B receptor expressed in HEK293 cells assessed as potentiation of glutamate-induced current response at 1 to 30 uM at holding potential -60mV by whole cell voltage clamp method relative to control. Format: cell-based. An outline of the steps:
as §3

Test [9] has as its target T3, Glutamate NMDA receptor; Grin1/Grin2c (Rattus norvegicus) (UniProt P35439+Q00961). Briefly: Positive allosteric modulation of recombinant rat GluN1alpha/GluN2C receptor expressed in HEK293 cells assessed as potentiation of glutamate-induced current response at 1 to 30 uM at holding potential -60mV by whole cell voltage clamp method relative to control. Format: cell-based. An outline of the steps: as §3

In test [10] the target is T4, Ionotropic glutamate receptor NMDA 1/2D (Rattus norvegicus) (UniProt P35439+Q62645). Put plainly: Positive allosteric modulation of recombinant rat GluN1alpha/GluN2D receptor expressed in HEK293 cells assessed as potentiation of glutamate-induced current response at 1 to 30 uM at holding potential -60mV by whole cell voltage clamp method relative to control. Format: cell-based. An outline of the steps:
as §3

Test [11] has as its target Glutamate NMDA receptor; Grin1/Grin2a (Rattus norvegicus, UniProt P35439+Q00959). Briefly: Positive allosteric modulation of recombinant rat GluN1alpha/GluN2A receptor expressed in HEK293 cells assessed as potentiation of glutamate-induced current response at holding potential -60mV by whole cell voltage clamp method. Format: cell-based. Summed up: as §3
Test [12] addresses Glutamate NMDA receptor; Grin1/Grin2c (Rattus norvegicus, UniProt P35439+Q00961). Put plainly: Positive allosteric modulation of recombinant rat GluN1alpha/GluN2C receptor expressed in HEK293 cells assessed as potentiation of glutamate-induced current response at holding potential -60mV by whole cell voltage clamp method. Format: cell-based. An outline of the steps: as §3
The target in test [13] is Ionotropic glutamate receptor NMDA 1/2D (Rattus norvegicus, UniProt P35439+Q62645). Put plainly: Positive allosteric modulation of recombinant rat GluN1alpha/GluN2D receptor expressed in HEK293 cells assessed as potentiation of glutamate-induced current response at holding potential -60mV by whole cell voltage clamp method. Format: cell-based. An outline of the steps: as §3

In test [14] the target is T2, Glutamate NMDA receptor; Grin1/Grin2a (Rattus norvegicus). Put plainly: Positive allosteric modulation of recombinant rat GluN1alpha/GluN2A receptor expressed in HEK293 cells assessed as potentiation of glutamate-induced current response at 30 uM at holding potential -60mV by whole cell voltage clamp method relative to control. Format: cell-based. Summed up: as §3

The target in test [15] is T1, Glutamate NMDA receptor; Grin1/Grin2b (Rattus norvegicus). Briefly: Positive allosteric modulation of recombinant rat GluN1alpha/GluN2B receptor expressed in HEK293 cells assessed as potentiation of glutamate-induced current response at 30 uM at holding potential -60mV by whole cell voltage clamp method relative to control. Format: cell-based. Summed up:
as §3

The target of test [16] is T3, Glutamate NMDA receptor; Grin1/Grin2c (Rattus norvegicus). Put plainly: Positive allosteric modulation of recombinant rat GluN1alpha/GluN2C receptor expressed in HEK293 cells assessed as potentiation of glutamate-induced current response at 30 uM at holding potential -60mV by whole cell voltage clamp method relative to control. Format: cell-based. An outline of the steps:
as §3

In test [17] the target is T4, Ionotropic glutamate receptor NMDA 1/2D (Rattus norvegicus). Put plainly: Positive allosteric modulation of recombinant rat GluN1alpha/GluN2D receptor expressed in HEK293 cells assessed as potentiation of glutamate-induced current response at 30 uM at holding potential -60mV by whole cell voltage clamp method relative to control. Format: cell-based. An outline of the steps: as §3

For test [18], the target named is Glutamate NMDA receptor (Rattus norvegicus) (UniProt P35439+Q00959+Q00960+Q00961+Q62645+Q8VHN2+Q9R1M7). Briefly: Positive allosteric modulation of NMDAR in rat hippocampal neuron assessed as potentiation of NMDA-induced current response at 30 uM by whole cell voltage clamp method relative to control. Summed up: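 Native NMDARs in cultured hippocampal neurons, whole-cell voltage clamp at -60 mV, 21–25 °C. Bath also held 10 µM CNQX, 10 µM bicuculline, 0.5 µM TTX. Compound co-applied with 1 µM glutamate by fast perfusion (~10 ms exchange). DMSO 1% throughout. Potentiation relative to control glutamate response.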

For test [19], the species on record is Rattus norvegicus. Put plainly: Positive allosteric modulation of AMPAR in rat hippocampal neuron assessed as potentiation of AMPA-induced current response at 30 uM in presence of cyclothiazide by whole cell voltage clamp method relative to control. Summed up:
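Cultured hippocampal neurons, whole-cell voltage clamp at -60 mV, room temperature (21–25 °C). AMPAR current evoked by 5 µM AMPA; bath also held 10 µM cyclothiazide, 50 µM D-AP5, 10 µM bicuculline, 0.5 µM TTX. Compound co-applied by fast multibarrel perfusion. DMSO 1% in all test and control solutions. Effect expressed relative to control response.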

Test [20] is filed under the species Rattus norvegicus. Briefly: Positive allosteric modulation of GABAR in rat hippocampal neuron assessed as potentiation of GABA-induced current response at 30 uM in presence of cyclothiazide by whole cell voltage clamp method relative to control.

The structures appear in SMILES notation.

The Emax is the size of the effect at its maximum, as opposed to the concentration needed. As usually defined, the EC50 is the midpoint of the concentration-response curve. As to `CC(=O)[C@H]1CC[C@H]2[C@@H]3CC=C4C[C@@H](OC(=O)CCCCC(=O)O)CC[C@]4(C)[C@H]3CC[C@]12C`, the Activity in test [1] was 75%; in test [2], 136%; in [3], 134%; in test [6], 614%; in [14], 192%; in [15], 137%. The Activity was 118% in test [16]; 88% in test [17]; 138% in test [18]; -7% in the test listed under Rattus norvegicus [19]; -90% in the test filed under Rattus norvegicus [20]. Besides, the Emax came out at 151% in test [4]; 203% in test [7]; 157% in test [8]; 145% in test [9]; 115% in test [10]. Besides, the EC50 is 8.5 to 9.1 µM in test [5], 8.9 µM in [11], 10.4 µM in test [12] and 13 µM in test [13].

For the origin of these results see ChEMBL document CHEMBL4219253, “Positive Modulators of the N-Methyl-d-aspartate Receptor: Structure-Activity Relationship Study of Steroidal 3-Hemiesters” (J Med Chem, 2018).
